Measurements reported in ChEMBL document CHEMBL1126849, “Synthesis of A-ring fluorinated derivatives of (17 alpha,20E/Z)-[125I]iodovinylestradiols: effect on receptor binding and receptor-mediated target tissue uptake” (J Med Chem, 1993).

Assays:
Rattus norvegicus [1] = test: Biodistribution in liver of immature female rat after 12 hour administration of 3 micro Ci (111 kBq) in the absence of 60 microg estradiol; format: ADME, organism-based; conditions: in vivo
How it was run: (§1)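 Immature female Long Evans rats (21–24 days, 45–70 g), unanesthetized in retention cages, given 3 µCi (111 kBq) 125I-labeled steroid i.v. via lateral tail vein. Vehicle was ethanol diluted in saline containing 1% Tween-80, giving 9% ethanol final. The blocking group received 60 µg unlabeled estradiol co-injected. Rats were killed under ether by axillary bleeding, and tissues were KCl-washed and gamma-counted. Data are %ID/g, mean ± SE, n=3–5.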

Rattus norvegicus [2] = test: Biodistribution in lungs of immature female rat after 1 hr administration of 3 micro Ci (111 kBq) in the absence of 60 microg estradiol; format: ADME, organism-based, Lung; conditions: in vivo; how it was run: as §1
Rattus norvegicus [3] = test: Biodistribution in fat of immature female rat after 3 hour administration of 3 micro Ci (111 kBq) in the absence of 60 microg estradiol; format: ADME, organism-based, Adipose tissue; conditions: in vivo; how it was run: as §1
Rattus norvegicus [4] = test: Biodistribution in blood of immature female rat after 5 hour administration of 3 micro Ci (111 kBq) in the absence of 60 microg estradiol; format: ADME, organism-based; conditions: in vivo; how it was run: as §1
Rattus norvegicus [5] = test: Biodistribution in spleen of immature female rat after 3 hour administration of 3 micro Ci (111 kBq) in the absence of 60 microg estradiol; format: ADME, organism-based; conditions: in vivo
How it was run: (§2)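 Immature female Long Evans rats (21–24 days, 45–70 g), three to five per group, given 125I-labeled steroid (3 μCi, 111 kBq) by lateral tail vein without anesthesia. Vehicle: ethanol diluted in saline with 1% Tween-80, final ethanol 9%, 0.22 μm filtered. +E2 groups received 60 μg unlabeled estradiol co-injected. Killed under ether at set times; tissues KCl-washed, blotted, weighed, gamma counted; %ID/g, mean with SE.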

Rattus norvegicus [6] = test: Biodistribution in muscle of immature female rat after 12 hour administration of 3 micro Ci (111 kBq) in the absence of 60 microg estradiol; format: ADME, organism-based, Muscle tissue; conditions: in vivo; how it was run: as §2
Rattus norvegicus [7] = test: Biodistribution in uterus / blood of immature female rat after 3 hour administration of 3 micro Ci (111 kBq) in the absence of 60 microg estradiol; format: ADME, organism-based; conditions: in vivo
How it was run: (§3)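 Same in vivo procedure: immature female Long Evans rats (21–24 days), three to five per group, 3 μCi (111 kBq) tracer i.v. via tail vein in 9% ethanol/saline/1% Tween-80, ± 60 μg estradiol co-injected at 1 h. Uterus %ID/g (gamma counting) divided by blood, or by nontarget organ (muscle, spleen, lungs), %ID/g to give ratios.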

Rattus norvegicus [8] = test: Biodistribution in uterus of immature female rat after 1 hr administration of 3 micro Ci (111 kBq) in the presence of (+E2); format: ADME, organism-based; conditions: in vivo
How it was run: (§4)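 Immature female Long Evans rats (21–24 days, 45–70 g), 3–5 per group, unanesthetized in retention cages, given 3 μCi (111 kBq) 125I-labeled steroid by lateral tail vein. Vehicle: ethanol diluted with saline containing 1% Tween-80, final ethanol 9%. +E2 group co-injected 60 μg unlabeled estradiol (1 h only). Killed under ether; tissues KCl-washed, weighed, gamma-counted. Output: %ID/g (mean, SE) and uterus to blood or nontarget (muscle, spleen, lungs) ratios.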

Rattus norvegicus [9] = test: Biodistribution in liver of immature female rat after 1 hr administration of 3 micro Ci (111 kBq) in the absence of 60 microg estradiol; format: ADME, organism-based; conditions: in vivo; how it was run: as §1
Rattus norvegicus [10] = test: Biodistribution in kidney of immature female rat after 3 hour administration of 3 micro Ci (111 kBq) in the absence of 60 microg estradiol; format: ADME, organism-based; conditions: in vivo; how it was run: as §1
[11] = molecular target: T1, Estrogen receptor (Mus musculus) (UniProt O08537+P19785); test: Relative binding affinity (RBA) for murine cytoplasmic estrogen receptor at 4C for 2 hr; format: protein assay
How it was run: (§5)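 Murine uterine cytoplasmic extract incubated 2 h at 4 °C or at 25 °C with 20 nM [3H]estradiol and competitors at 2 nM–20 μM. RBA is taken as 100 × the ratio of competitor to unlabeled estradiol concentration needed for 50% competition of specific [3H]estradiol binding.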

[12] = molecular target: T1, Estrogen receptor (Mus musculus); test: Relative binding affinity (RBA) for murine cytoplasmic estrogen receptor at 4C for 18 hr; format: protein assay
How it was run: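 Competitive binding on murine uterine cytoplasmic extract with 20 nM [3H]estradiol and competitor steroids at 2 nM–20 μM, incubated 18 h at 0–4 °C. RBA = 100 × ratio of […] concentration giving 50% competition for specific binding. Mean of three experiments with SD.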

Rattus norvegicus [13] = test: Biodistribution in kidney of immature female rat after 1 hr administration of 3 micro Ci (111 kBq) in the absence of 60 microg estradiol; format: ADME, organism-based; conditions: in vivo; how it was run: as §1
Rattus norvegicus [14] = test: Biodistribution in blood of immature female rat after 1 hr administration of 3 micro Ci (111 kBq) in the absence of 60 microg estradiol; format: ADME, organism-based; conditions: in vivo; how it was run: as §1
[15] = molecular target: T1, Estrogen receptor (Mus musculus); test: Relative binding affinity (RBA) for murine cytoplasmic estrogen receptor at 25 degree C for 2 hr; format: protein assay; how it was run: as §5
Rattus norvegicus [16] = test: Biodistribution in uterus / spleen, muscle, lungs of immature female rat after 3 hour administration of 3 micro Ci (111 kBq) in the absence of 60 microg estradiol; format: ADME, organism-based; conditions: in vivo; how it was run: as §4
Rattus norvegicus [17] = test: Biodistribution in uterus / blood of immature female rat after 5 hour administration of 3 micro Ci (111 kBq) in the absence of 60 microg estradiol; format: ADME, organism-based; conditions: in vivo; how it was run: as §3
Rattus norvegicus [18] = test: Biodistribution in blood of immature female rat after 3 hour administration of 3 micro Ci (111 kBq) in the absence of 60 microg estradiol; format: ADME, organism-based; conditions: in vivo; how it was run: as §1
Rattus norvegicus [19] = test: Biodistribution in liver of immature female rat after 1 hr administration of 3 micro Ci (111 kBq) in the presence of (+E2); format: ADME, organism-based; conditions: in vivo; how it was run: as §1
Rattus norvegicus [20] = test: Biodistribution in uterus / spleen, muscle, lungs of immature female rat after 12 hour administration of 3 micro Ci (111 kBq) in the absence of 60 microg estradiol; format: ADME, organism-based; conditions: in vivo; how it was run: as §4
Rattus norvegicus [21] = test: Biodistribution in muscle of immature female rat after 3 hour administration of 3 micro Ci (111 kBq) in the absence of 60 microg estradiol; format: ADME, organism-based, Muscle tissue; conditions: in vivo; how it was run: as §2
Rattus norvegicus [22] = test: Biodistribution in spleen of immature female rat after 1 hr administration of 3 micro Ci (111 kBq) in the presence of (+E2); format: ADME, organism-based; conditions: in vivo; how it was run: as §2
Rattus norvegicus [23] = test: Biodistribution in lungs of immature female rat after 3 hour administration of 3 micro Ci (111 kBq) in the absence of 60 microg estradiol; format: ADME, organism-based, Lung; conditions: in vivo; how it was run: as §2
Rattus norvegicus [24] = test: Biodistribution in thyroid of immature female rat after 3 hour administration of 3 micro Ci (111 kBq) in the absence of 60 microg estradiol; format: ADME, organism-based, Thyroid gland; conditions: in vivo; how it was run: as §2
Rattus norvegicus [25] = test: Biodistribution in spleen of immature female rat after 5 hour administration of 3 micro Ci (111 kBq) in the absence of 60 microg estradiol; format: ADME, organism-based; conditions: in vivo; how it was run: as §2
Rattus norvegicus [26] = test: Biodistribution in uterus of immature female rat after 3 hour administration of 3 micro Ci (111 kBq) in the absence of 60 microg estradiol; format: ADME, organism-based; conditions: in vivo; how it was run: as §4
Rattus norvegicus [27] = test: Biodistribution in fat of immature female rat after 5 hour administration of 3 micro Ci (111 kBq) in the absence of 60 microg estradiol; format: ADME, organism-based, Adipose tissue; conditions: in vivo; how it was run: as §1
Rattus norvegicus [28] = test: Biodistribution in fat of immature female rat after 1 hr administration of 3 micro Ci (111 kBq) in the presence of (+E2); format: ADME, organism-based, Adipose tissue; conditions: in vivo; how it was run: as §1
Rattus norvegicus [29] = test: Biodistribution in uterus / spleen, muscle, lungs of immature female rat after 1 hr administration of 3 micro Ci (111 kBq) in the presence of (+E2); format: ADME, organism-based; conditions: in vivo; how it was run: as §3

T1 sequence (O08537 whole entry, looked up): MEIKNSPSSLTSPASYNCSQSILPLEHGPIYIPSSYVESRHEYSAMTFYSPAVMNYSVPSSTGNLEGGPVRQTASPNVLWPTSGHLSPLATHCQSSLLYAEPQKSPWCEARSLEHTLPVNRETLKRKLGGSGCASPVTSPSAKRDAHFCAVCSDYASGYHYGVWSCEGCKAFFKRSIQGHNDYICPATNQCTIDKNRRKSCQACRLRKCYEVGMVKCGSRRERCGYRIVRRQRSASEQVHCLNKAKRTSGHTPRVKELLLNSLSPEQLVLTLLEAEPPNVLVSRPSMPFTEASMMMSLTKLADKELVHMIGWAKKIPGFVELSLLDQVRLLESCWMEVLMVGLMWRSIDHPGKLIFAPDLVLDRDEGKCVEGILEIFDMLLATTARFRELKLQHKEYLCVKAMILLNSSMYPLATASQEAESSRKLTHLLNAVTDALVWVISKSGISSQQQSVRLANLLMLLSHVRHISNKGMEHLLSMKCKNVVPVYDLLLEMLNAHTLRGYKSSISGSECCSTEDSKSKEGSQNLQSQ
T1 sequence (P19785 whole entry, looked up): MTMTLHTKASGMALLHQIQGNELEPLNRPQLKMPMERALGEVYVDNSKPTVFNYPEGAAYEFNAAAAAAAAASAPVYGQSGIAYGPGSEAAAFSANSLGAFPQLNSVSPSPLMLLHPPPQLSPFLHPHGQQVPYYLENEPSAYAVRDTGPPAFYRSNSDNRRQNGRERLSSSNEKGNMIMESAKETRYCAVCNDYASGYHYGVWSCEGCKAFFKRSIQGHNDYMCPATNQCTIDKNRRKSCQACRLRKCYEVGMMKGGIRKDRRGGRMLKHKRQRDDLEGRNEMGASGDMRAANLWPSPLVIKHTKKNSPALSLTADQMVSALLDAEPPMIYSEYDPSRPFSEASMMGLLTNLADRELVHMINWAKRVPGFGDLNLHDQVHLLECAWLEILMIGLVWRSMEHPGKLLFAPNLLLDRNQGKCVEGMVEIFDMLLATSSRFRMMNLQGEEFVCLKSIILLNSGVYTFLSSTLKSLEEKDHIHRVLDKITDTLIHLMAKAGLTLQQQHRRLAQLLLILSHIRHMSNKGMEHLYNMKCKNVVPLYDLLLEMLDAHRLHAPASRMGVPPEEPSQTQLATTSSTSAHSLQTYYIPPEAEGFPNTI

## C[C@]12CC[C@@H]3c4ccc(O)c(F)c4CC[C@H]3[C@@H]1CC[C@@]2(O)/C=C\I
Rattus norvegicus [1]
  ID/g: 1.78%
Rattus norvegicus [2]
  ID/g: 1.89%
Rattus norvegicus [3]
  ID/g: 1.96%
Rattus norvegicus [4]
  ID/g: 0.47%
Rattus norvegicus [5]
  ID/g: 0.48%
Rattus norvegicus [6]
  ID/g: 0.37%
Rattus norvegicus [7]
  uterus to blood %ID/g ratio (unitless): 17.08%
Rattus norvegicus [8]
  ID/g: 0.86%
Rattus norvegicus [9]
  ID/g: 3.49%
Rattus norvegicus [10]
  ID/g: 0.82%
[11]
  RBA: 47.4
[12]
  RBA: 66.9
Rattus norvegicus [13]
  ID/g: 1.87%
Rattus norvegicus [14]
  ID/g: 0.71%
[15]
  RBA: 203
Rattus norvegicus [16]
  Uterus to nontarget tissue (spleen, muscle, lungs) uptake ratio: 12.16%
Rattus norvegicus [17]
  uterus to blood ratio: 22.6%
Rattus norvegicus [18]
  ID/g: 0.48%
Rattus norvegicus [19]
  ID/g: 3.04%
Rattus norvegicus [20]
  uterus to nontarget tissue ratio: 31.56%
Rattus norvegicus [21]
  ID/g: 0.82%
Rattus norvegicus [22]
  ID/g: 0.56%
Rattus norvegicus [23]
  ID/g: 0.85%
Rattus norvegicus [24]
  ID/g: 87.39%
Rattus norvegicus [25]
  ID/g: 0.4%
Rattus norvegicus [26]
  ID/g: 7.96%
Rattus norvegicus [27]
  ID/g: 1.71%
Rattus norvegicus [28]
  ID/g: 3.41%
Rattus norvegicus [29]
  uterus-to-nontarget tissue uptake ratio: 1.21%
